From publication PMC4327866 (Journal of controlled release : official journal of the …, 2014)
Where “and” joins values, the source holds several entries; their conditions need not be identical. Equal values may be shown once.

Tests used:
[1] = Optical characterization of the ELP phase diagram; format: physicochemical; conditions: for Tt (observed transition temperature): 25 μM in PBS, turbidity at 350 nm, ramp 1 °C min−1, maximum first derivative of the curve; for slope of transition temperature vs log10 concentration / y-intercept of transition temperature vs log10 concentration: log-linear regression of Tt vs concentration, 5–100 μM in PBS, mean [95% CI]; for temperature of phase separation (Figure 2 legend, approximate): optical density as a function of temperature and concentration; for Property at 37 °C: state of the protein polymer at 37 °C (soluble / nanoparticle / coacervate)
Procedure, shortened: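 Turbidity (350 nm) of protein polymer solutions in PBS was recorded as a function of temperature across several concentrations. Tt was the maximum of the first derivative of the curve. Observed Tt was reported at 25 μM. Slope and intercept came from log-linear regression, Tt = m Log₁₀[C_ELP] + b. Mean [95% CI].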

[2] = Dynamic light scattering: hydrodynamic radius and polydispersity; format: physicochemical; conditions: DLS; for nanoassembly by dynamic light scattering: below the transition temperature; for hydrodynamic radius at 37 °C: filtered through 0.2 μm cellulose acetate; for hydrodynamic radius retained below the transition temperature: 25 μM in PBS (Discussion); for temperature up to which the nanoparticles are stable: 4 to 60 °C in 1 °C increments
Procedure, shortened: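 Test protein polymers at 25 μM in PBS, passed through 0.2 μm cellulose acetate filters, spun at 4 °C, 1200 rpm to clear air bubbles, and overlaid with mineral oil against evaporation. Hydrodynamic radius and polydispersity were read on a DLS plate reader from 4 to 60 °C in 1 °C steps.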

[3] = design: species or system rats; conditions: rat, in vivo
[4] = Negative and cryogenic transmission electron microscopy of nanoparticles; format: physicochemical; conditions: average ± 95% confidence interval
Procedure, shortened: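 Samples at 25 μM, unfiltered or 0.2 μm filtered. Negative TEM used carbon-coated copper grids, excess wicked off, 2 wt% aqueous uranyl acetate stain, 100 kV. Cryo-TEM used plasma-treated lacey carbon grids plunged into liquid-nitrogen-cooled ethane, 80 kV. Sizes were averaged over three fields (>50 particles/image TEM; 20 cryo-TEM). Bilayer thickness was taken at three points per vesicle circumference. Mean ± 95% CI.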

Substance | Tt (observed transition temperature) [1] [°C] | slope of transition temperature vs log10 concentration [1] | y-intercept of transition temperature vs log10 concentration [1] [°C] | temperature of phase separation (Figure 2 legend, approximate) ([1]; PBS) | Property at 37 °C ([1]; PBS) | nanoassembly by dynamic light scattering ([2]; 25 μM in PBS) | hydrodynamic radius at 37 °C ([2]; 25 μM in PBS, 37 °C) | hydrodynamic radius retained below the transition temperature [2] [nm] | temperature up to which the nanoparticles are stable ([2]; 25 μM in PBS) [°C] | Plasma clearance, CLp [3] [mL/min] | Volume of distribution, V0 [3] [mL] | further results
G(VPGAG)192Y [A192] | 61.9 | −9.2 °C/log10(μM) | 74.9 | ~60 °C | soluble | do not exhibit any signs of nanoassembly | 5 nm |  |  |  |  | 
MDWFKAFYDKVAEKFKEAFGLVPRGS G(VPGVG VPGAG VPGAG)64Y [L4F-V2A192] | 34.3 | −1.3 °C/log10(μM) | 36.2 | about 34 °C |  | form nanoparticles | 42 nm and ~50 nm | 42 | 34 |  |  | 
G(VPGVG VPGAG VPGAG)64Y [V2A192] | 47.2 | −5.8 °C/log10(μM) | 55.9 | around 47 °C | soluble | do not exhibit any signs of nanoassembly | 5 nm |  |  |  |  | 
Met-Asp-Trp-Phe-Lys-Ala-Phe-Tyr-Asp-Lys-Val-Ala-Glu-Lys-Phe-Lys-Glu-Ala-Phe-Leu-FITC [Free L4F, reference compound] |  |  |  |  |  |  |  |  |  | 0.12 | 12 | 
MDWFKAFYDKVAEKFKEAFGLVPRGS G(VPGAG)192Y [L4F-A192] | 45.8 | −2.6 °C/log10(μM) | 49.6 |  | nanoparticle | form nanoparticles | 50 nm and ~50 nm | 50 | 46 | 0.37 | 26 | depression of transition temperature below the parent ELP ([1]; at 25 μM): 14 °C; temperature of phase separation / transition temperature ([1]; at 25 μM, optical density, PBS): above 47 °C; polydispersity ([2]; 25 μM in PBS, 37 °C): 9 nm; nanoparticle radius, negative TEM, unfiltered ([4]; 25 μM, 2 % uranyl acetate stain, unfiltered): 41 ± 16 nm; vesicle radius, cryo-TEM, filtered ([4]; 25 μM, filtered through 0.2 μm): 43 ± 17 nm and 43 nm; vesicle radius, cryo-TEM, unfiltered ([4]; 25 μM, unfiltered): 36 ± 13 nm; membrane thickness, cryo-TEM, filtered ([4]; 0.2 um filtered, n = 8): 6.8 ± 0.7 nm and 6.8 nm; membrane (wall) thickness, cryo-TEM, unfiltered ([4]; unfiltered, n = 18): 8.4 ± 1.3 nm and 8.4 nm; plasma half-life (approximate) [3]: approximately 1 hr; volume of distribution relative to free L4F peptide [3]: approximately twice
